Columns and labels:
[1] = test system: MycCaP cells; test: Caspase-3 and immunogenic cell death assays in MycCaP cells; format: cell-based, mouse
Method in brief: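 MycCaP cells exposed to 4 μM test compound for 72 hr; supernatants collected. Secreted ATP read by bioluminescent kit and HMGB1 by ELISA, with cell counts taken for quantification. Surface calreticulin: cells stained with rabbit anti-calreticulin (1:1000, 60 min), then Alexa Fluor 488 anti-rabbit (1 μg/ml), read by flow cytometry.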

[2] = test system: MycCaP organoids and FVB mouse prostate organoids; test: Prostate organoid culture; format: cell-based; details: 4 days treatment
Method in brief: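 Prostate lobes from 8–10-week-old FVB males were minced and digested with collagenase in RPMI1640/10% FBS for 2 hr at 37 °C. Trypsin and DNase I followed, then a 40 μm strainer. Cells were plated on ultra-low-attachment plates: 5,000 normal cells or 1000 MycCaP cells per 100 μl, with media added at day 4. Organoids formed by day 7 (normal) or day 4 (MycCaP). They were pelleted, resuspended in media with compound or DMSO, and imaged in bright field 4 days after treatment.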

[3] = biological target: MYC (Homo sapiens, UniProt P01106); test: Cellular thermal shift assay; format: cell-based
Sequence of MYC (Homo sapiens, UniProt P01106) (P01106 16-454): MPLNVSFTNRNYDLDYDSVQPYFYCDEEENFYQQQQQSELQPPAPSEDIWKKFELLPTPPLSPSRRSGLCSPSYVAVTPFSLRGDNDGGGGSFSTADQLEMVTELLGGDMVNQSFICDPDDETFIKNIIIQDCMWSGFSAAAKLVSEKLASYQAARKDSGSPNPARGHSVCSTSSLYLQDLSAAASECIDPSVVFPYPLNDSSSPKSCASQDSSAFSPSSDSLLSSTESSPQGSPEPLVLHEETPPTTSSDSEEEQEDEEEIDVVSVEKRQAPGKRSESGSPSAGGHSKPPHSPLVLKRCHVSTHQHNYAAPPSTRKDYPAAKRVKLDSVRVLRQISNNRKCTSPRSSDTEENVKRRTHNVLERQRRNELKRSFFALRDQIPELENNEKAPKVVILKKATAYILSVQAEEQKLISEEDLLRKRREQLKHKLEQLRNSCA
Method in brief: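 PC3 cells (70–80% confluent; also PC3 stably expressing Flag-MYCT58A, puromycin 1.5 μg/ml selected) treated with test compound or DMSO for 30 min. Cells washed, resuspended in PBS with protease/phosphatase inhibitors plus the same compound dose, split into 7–10 aliquots (~1 million cells each), heated 2 min at graded temperatures, then 3 min room temperature. Lysates boiled 5 min at 90 °C; MYC quantified by Western blot densitometry to build melt curves.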

[4] = test system: phosphatase inhibition screening panel; test: Phosphatase inhibition screening panel; format: biochemical; details: 10-dose 3-fold serial dilutions starting at 100 μM
Method in brief: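 Run in 10-dose IC₅₀ mode, each compound tested singly, with a PTP1B inhibitor as control compound.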

[5] = biological target: MYC/MAX/DNA complex (Homo sapiens, UniProt P01106); test: EMSA, MYC/MAX/DNA complex formation; format: biochemical
Sequence of MYC/MAX/DNA complex (P01106 368-454, one chain of several): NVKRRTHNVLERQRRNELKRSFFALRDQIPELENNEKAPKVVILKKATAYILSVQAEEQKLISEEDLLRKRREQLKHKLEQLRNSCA

[6] = test system: pheochromocytoma PC12 cells; test: Cell viability, PC12 cells; format: cell-based; details: PC12, does not require MYC/MAX dimer for proliferation
Method in brief: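 PC12 cells were grown in F-12K with 2% heat-inactivated FBS and 12.5% horse serum. They were seeded at 1000 to 5000 cells per well in 96-well plates and treated for 2 to 7 days. Read-out was viable-cell count or MTS absorbance at 490 nm.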

[7] = biological target: GSK3β-mediated MYC pT58 (Homo sapiens, UniProt P01106); test: In vitro kinase assay; format: biochemical; details: 6 μM
Sequence of GSK3β-mediated MYC pT58 (P01106 16-454): as the sequence (P01106 16-454) above
Method in brief: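 Phosphorylation reactions were run in kinase buffer (25 mM Tris-HCl pH 7.5, 5 mM β-glycerophosphate, 2 mM DTT, 0.1 mM sodium vanadate, 10 mM MgCl₂) at room temperature for 2 hr in total.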

[8] = biological target: MYC/MAX interaction (Homo sapiens, UniProt P01106); test: Co-immunoprecipitation and proximity ligation assay in PC3 cells; format: cell-based; details: 6 μM
Sequence of MYC/MAX interaction (P01106 16-454): as above
Method in brief: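 For PLA, PC3 or PC3 T58A cells were grown in chamber slides and treated for 1 to 2 hr, then fixed in 4% PFA and permeabilised with 0.5% Triton-X. PLA signals per cell were counted by image analysis. For co-IP, cells were lysed in 20 mM Tris-HCl pH 8.0, 100 mM NaCl, 1 mM EDTA and 0.5% NP-40. Pellets were enzymatically sheared for 90 min at 4 °C and precipitates were analysed by western blot.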

[9] = test system: MycCaP tumor allografts; test: MycCaP allograft/xenograft mouse model; format: in vivo
Method in brief: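 Male FVB (allograft) or NSG (xenograft) mice, 6–8 weeks, ~25 g, acclimated >4 days. Injected s.c. in flanks with 1 × 10⁶ MycCaP E-box-luciferase cells in 100 μl Matrigel. Tumors followed by caliper ((length × width × width)/2) and by bioluminescent imaging after i.p. substrate injection. Body weight recorded. Tumor tissue assessed by H&E and immunofluorescence for Ki67, MYC pT58 and PD-L1.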

[10] = test system: MYC; test: Western blot of MYC protein level, stability and phosphorylation in cells; format: cell-based, human
Method in brief: (§1)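 PC3 cells, or PC3 stably expressing Flag-MYC, Flag-MYCT58A or Flag-MYCS62A (lentiviral, 1.5 μg/ml puromycin selection), were used. For stability, cells were pretreated 3 hr with compound or DMSO, then given cycloheximide and harvested at time points. MYC, pT58, pS62, GSK3β and pGSK3β S9 were detected by western blot over a time course. Band intensities were densitometrically quantified.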

[11] = biological target: MYC (Homo sapiens, UniProt P01106, T73A); test: as above; format: cell-based; details: 6 μM, PC3 cells expressing Flag-MYCT58A
Sequence of MYC (Homo sapiens, UniProt P01106, T73A) (P01106 16-454 T73A): as the sequence (P01106 16-454) above, with T58A counted along it
Method in brief: as §1

[12] = biological target: MYC353–439 (Homo sapiens, UniProt P01106); test: Fluorescence polarization competition assay against 10074-G5; format: binding
Sequence of MYC353–439 (P01106 368-454): as the sequence (P01106 368-454, one chain of several) above

[13] = test system: Rat1 fibroblasts (HO15.19, TGR.1); test: Cell viability, Rat1 fibroblasts; format: cell-based, rat; details: HO15.19 vs TGR.1
Method in brief: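 Myc-knockout HO15.19 and wild-type TGR.1 Rat-1 fibroblasts were kept in DMEM with 10% calf serum. They were seeded in 48-well plates at 1000 per well (HO15.19) or 3000 per well (TGR.1). After 2 to 7 days of treatment, viable cells were counted or MTS absorbance was read at 490 nm.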

[14] = test system: MYC target gene expression; test: RNA-seq and RT-qPCR gene expression; format: cell-based, human
Method in brief: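 MYCT58A cells were PC3 transduced with Flag-MYCT58A lentivirus and selected with 1.5 μg/ml puromycin. RT-qPCR used human MYC and 18S rRNA primers. For RNA-seq, PC3 cells were treated for 24 hr in triplicate and RNA was extracted after a PBS wash.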

[15] = biological target: MAX/MAX homodimer (Homo sapiens, UniProt P61244); test: EMSA, MAX/MAX homodimer binding to E-box DNA; format: biochemical
Sequence of MAX/MAX homodimer (P61244 whole entry): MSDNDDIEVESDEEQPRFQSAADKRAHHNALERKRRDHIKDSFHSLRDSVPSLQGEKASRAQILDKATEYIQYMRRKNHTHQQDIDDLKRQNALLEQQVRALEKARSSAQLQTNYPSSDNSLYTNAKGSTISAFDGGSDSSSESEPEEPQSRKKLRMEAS

[16] = test system: 468 kinases, including GSK3β; test: KINOMEscan kinome screen; format: binding; details: 6 μM
[17] = MycCaP E-box-Luc allografts, i.p.
[18] = MycCaP tumor tissue after treatment
[19] = MycCaP tumors post-361 treatment

Compound: Cn1nc(C(F)(F)F)cc1-c1ccc(OCc2ccc(Cl)cc2)c(-c2cc(C(F)(F)F)cc(C(F)(F)F)c2)c1O [Compound 361, 6-((4-chlorobenzyl)oxy)-3-(1-methyl-3-(trifluoromethyl)-1H-pyrazol-5-yl)-3’,5’-bis(trifluoromethyl)-[1,1’-biphenyl]-2-ol]
- markers of immunogenic cell death ([1]; 4 μM, 72 hr): significant upregulation of cell surface calreticulin expression, and release of HMGB1 and ATP
- cancer cell death, caspase-3 ([1]; 6 μM): induces cancer cell death with activated caspase-3 expression
- sensitivity of MycCaP versus normal prostate organoids [2]: more sensitive
- interaction with MYCT58A by CETSA ([3]; 6 μM, MYCT58A-expressing PC3 cells): can interact
- thermal stability of MYC protein (CETSA) ([3]; PC3 cells, 30 min, 361 4–10 μM, G5 15–60 μM, 360 6 μM): significant thermal destabilization
- phosphatase inhibition screening panel result [4]: negative
- disruption of MYC/MAX/DNA complex formation ([5]; EMSA): impaired
- activity in vitro ([5]; EMSA and cell viability assays): active
- effect on cell viability [6]: little effect
- pT58 levels in in vitro kinase assay [7]: significantly increased pT58 levels
- MYCT58A/MAX interactions (PLA) ([8]; MYCT58A-expressing PC3 cells): disrupted
- MYC/MAX interaction by co-IP and PLA ([8]; PC3 cells, 1 hr): disruption of the MYC/MAX interaction
- tumor inhibitory effect, FVB versus NSG mice ([9]; 50 mg/kg/day for 4 days): stronger tumor inhibitory effect in immunocompetent FVB mice
- tumor immune cells by flow cytometry ([9]; 50 mg/kg/day, 2 days on/2 days off for 2 rounds): an increase in CD3^+CD4^+ and CD3^+CD8^+ T cells, IFNγ-expressing CD4^+ and CD8^+ T cells, TNFα-expressing CD8^+ cells, dendritic cells and NK cells
- body weight ([9]; 70 mg/kg/day): without additional loss in mouse body weight
- body weight loss ([9]; 100 mg/kg/day, average): 10%
- tumor growth, combination with anti-PD1 ([9]; 361 50 mg/kg/day 2 days then anti-PD1 100 μg/d 2 days, 4 cycles): synergistic suppression of tumor growth
- tumor growth ([9]; FVB mice, established MycCaP allografts, 100 mg/kg/day): induced tumor regression
- E-box luciferase activity in vivo [9, 17]: significantly reduced
- tumor size, rapid in vivo screen [9, 17]: significantly reduced
- Ki67 proliferation marker in tumor tissues [9, 18]: decreased
- MYC pT58 level in tumor tissues [9, 18]: increased
- PD-L1 expression on tumor cells [9, 19]: upregulation of PD-L1 expression
- tumor infiltration of CD3+ T cells [9, 19]: enhanced tumor infiltration of CD3^+ T cells
- tolerability ([9]; combination study dose, 50 mg/kg/day 2 days on/off): well-tolerated
- tumor growth ([9]; treatment re-started at 70 mg/kg/day): effective in controlling tumor growth
- phosphorylation of β-Catenin at S33/37/T41 [10]: did not affect
- MYC T58 and S62 phosphorylation ([10]; 6 μM, PC3 cells): selectively increased T58 but not S62 phosphorylation
- regulatory GSK3β S9 phosphorylation ([10]; PC3 cells): did not affect
- MYC, MYCN and MAX protein levels ([10]; multiple cell lines expressing MYC and MYCN): reduction in MYC and MYCN, but not MAX, protein levels
- degradation of MYCT58A mutant [11]: not readily degraded
- Kd [12]: 3.2 µM
- sensitivity of Myc knockout versus wild-type fibroblasts [13]: more resistant
- MYC mRNA levels [14]: not altered
- expression of MYC target genes CDC25A and MYB ([14]; 6 μM, 24 hr, MYCT58A-expressing cells): potently suppressed
- MYC target gene expression (GSEA, six gene sets) ([14]; 6 μM, 24 hr, RNA-seq): significantly down regulated in all gene sets
- MAX/MAX homodimer binding to E-box DNA [15]: but not the closely related MAX/MAX homodimer
- kinome screen result [16]: negative

Source: publication PMC6939458 (Cancer cell, 2019)
